# Laboratory results published in ChEMBL document CHEMBL4825680, “Structure-based discovery of potent and selective small-molecule inhibitors targeting signal transducer and activator of transcription 3 (STAT3)” (Eur J Med Chem, 2021).
# The source made the active and inactive calls. The calls are words filed in the database; no cut-off is given here.
# How the values were obtained:
# [1] = tested on: MDA-MB-231; assay: Inhibition of cell migration in human MDA-MB-231 cells incubated for 12 to 96 hrs by wound healing assay; format: functional, cell-based; conditions: dose 0.3-3 µM, time 12-96 hrs
# In short: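 Cells grown to 100% confluence, then scratched with a pipette tip. Treated with 0–3 μM until vehicle-treated cells had migrated into the scratch. Images taken by microscope after about 12–96 h. Triplicate experiments.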
# [2] = tested on: MDA-MB-231; assay: Antiproliferative activity against human MDA-MB-231 cells; format: functional, cell-based
# [3] = Induction of apoptosis in human MDA231-LM2-4175 cells assessed as early apoptotic cells at 3 uM after 48 hrs by Annexin-V-FITC/propidium iodide staining based flow cytometric analysis (reference value: 2.49%); format: functional
# [4] = Induction of apoptosis in human MDA231-LM2-4175 cells assessed as necrotic cells at 3 uM after 48 hrs by Annexin-V-FITC/propidium iodide staining based flow cytometric analysis (reference value: 0.531%); format: functional
# [5] = Antitumor activity against human MDA231-LM2-4175 cells xenografted in mouse assessed as tumor growth inhibition at 15 mg/kg, iv administered once daily for 20 days; format: functional; conditions: MDA231-LM2-4175, iv, 480 h, time 20 day, read-out: TGI
# [6] = target: T1, Signal transducer and activator of transcription 3 (Homo sapiens, UniProt P40763); assay: Inhibition of STAT3 in human MDA-MB-468 cells assessed as downregulation of Bcl-xL expression at 0.3 to 3 uM after 24 hrs by western blot analysis; format: cell-based; conditions: dose 0.3-3 µM
# T1 sequence (P40763 whole entry): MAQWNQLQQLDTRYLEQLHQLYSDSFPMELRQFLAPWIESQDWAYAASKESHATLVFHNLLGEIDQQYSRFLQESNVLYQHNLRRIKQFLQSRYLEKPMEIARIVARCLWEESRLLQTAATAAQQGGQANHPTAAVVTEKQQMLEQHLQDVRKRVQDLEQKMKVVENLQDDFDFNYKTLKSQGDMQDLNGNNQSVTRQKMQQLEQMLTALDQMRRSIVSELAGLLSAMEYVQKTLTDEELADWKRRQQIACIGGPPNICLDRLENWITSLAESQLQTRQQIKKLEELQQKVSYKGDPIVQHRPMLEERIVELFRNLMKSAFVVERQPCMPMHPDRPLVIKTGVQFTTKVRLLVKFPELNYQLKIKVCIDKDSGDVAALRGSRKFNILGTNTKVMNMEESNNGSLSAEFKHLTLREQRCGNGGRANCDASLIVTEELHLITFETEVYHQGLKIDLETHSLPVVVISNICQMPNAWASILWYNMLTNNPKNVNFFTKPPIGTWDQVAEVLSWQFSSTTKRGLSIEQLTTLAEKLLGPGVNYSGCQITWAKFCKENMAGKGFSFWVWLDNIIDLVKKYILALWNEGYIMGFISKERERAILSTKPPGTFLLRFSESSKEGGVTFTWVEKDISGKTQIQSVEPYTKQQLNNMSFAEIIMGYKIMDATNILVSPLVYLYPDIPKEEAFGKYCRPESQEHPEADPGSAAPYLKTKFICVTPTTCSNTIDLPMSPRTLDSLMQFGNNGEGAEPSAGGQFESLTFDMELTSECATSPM
# In short: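 TNBC cells given vehicle (0.1% DMSO) or graded compound levels for 24 h, lysed in RIPA with PMSF and phosphatase inhibitors. BCA-quantified lysate (20–50 µg) run on SDS-PAGE, transferred to PVDF, blocked in 5% BSA. Probed overnight at 4 °C for Bcl-xL, Mcl-1 and c-Myc, with β-actin. HRP secondary, ECL detection. Three independent experiments.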
# [7] = Tmax in Sprague-Dawley rat at 10 mg/kg, po measured up to 24 hrs by LC-MS/MS analysis; format: ADME, organism-based; conditions: in vivo
# In short: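 Male SD rats dosed orally at 10 mg/kg in DMSO/0.5% HPMC (5/95, v/v). Blood drawn at 0.25, 0.5, 1, 2, 4, 8 and 24 h for plasma. Plasma analysed by LC-MS/MS on a UPLC BEH phenyl column with 0.1% formic acid water/acetonitrile.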
# [8] = tested on: MGC-803; assay: Antiproliferative activity against human MGC-803 cells; format: functional, cell-based
# [9] = Antitumor activity against human MDA231-LM2-4175 cells xenografted in mouse assessed as tumor growth inhibition at 5 mg/kg, iv administered once daily for 20 days; format: functional; conditions: MDA231-LM2-4175, iv, 480 h, time 20 day, read-out: TGI
# [10] = target: T1, Signal transducer and activator of transcription 3; assay: Inhibition of STAT3 phosphorylation at Ser727 residue in human MDA-MB-231 cells at 3 uM after 3 hrs by Western blotting analysis; format: cell-based
# [11] = Induction of apoptosis in human MDA231-LM2-4175 cells assessed as late apoptotic cells at 3 uM after 48 hrs by Annexin-V-FITC/propidium iodide staining based flow cytometric analysis (reference value: 2.60%); format: functional
# [12] = Toxicity in NOD/SCID mouse xenografted with patient-derived breast cancer cells assessed as morphological change in lung at 5 to 15 mg/kg, […] once daily for 20 days by HE staining based assay; format: organism-based; conditions: in vivo, iv, dose 5-15 mg/kg, time 20 day
# In short: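 Female NOD-SCID mice implanted subcutaneously in the flank with about 2 mm³ TNBC PDX fragments. At about 100 mm³ tumour volume, randomised n=6/group: vehicle (PBS with 15% Cremophor EL), 5 or 15 mg/kg intraperitoneally daily. Killed at day 20; heart, liver, spleen, lung and kidney collected for morphological examination.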
# [13] = target: T1, Signal transducer and activator of transcription 3; assay: Inhibition of STAT3 DNA binding in human MDA-MB-231 cells at 0.3 to 1 uM after 3 hrs by EMSA analysis; format: cell-based; conditions: dose 0.3-1 µM
# In short: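 Cells exposed to vehicle or compound for 3 h. Nuclear extracts prepared and BCA-quantified. Nuclear protein (8–10 µg) incubated with biotinylated STAT3 or STAT5 probe, resolved on 6% native polyacrylamide gel, transferred to nylon membrane and detected with a gel-shift kit.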
# [14] = tested on: HCC70; assay: Effect on total STAT5 level in human HCC70 cells at 0.3 to 3 uM after 3 hrs by Western blotting analysis; format: functional, cell-based; conditions: dose 0.3-3 µM
# In short: (§1)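 Breast cancer cells were treated with vehicle (0.1% DMSO) or compound, then lysed in RIPA with PMSF and phosphatase inhibitors. 20–50 μg protein was run on 8 or 12% SDS-PAGE, blotted to PVDF, blocked in 5% BSA, probed with primary antibodies overnight at 4 °C, then HRP secondaries, with ECL detection.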
# [15] = tested on: MDA-MB-231; assay: Effect on total STAT1 level in human MDA-MB-231 cells at 0.3 to 3 uM after 3 hrs by Western blotting analysis; format: functional, cell-based; conditions: dose 0.3-3 µM; in short: as §1
# [16] = tested on: HCC70; assay: Inhibition of colony formation in human HCC70 cells at 0.3 uM after 10 to 15 days by crystal violet staining based assay; format: functional, cell-based; conditions: time 10-15 day
# In short: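 Cells seeded at 0.5×10^3–1×10^3 per well; compound added the next day. Medium and compound renewed every 2–3 days. After about 10–15 days, colonies fixed with 4% paraformaldehyde, stained with crystal violet, scanned and quantified by image analysis. Triplicate.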
# [17] = target: T2, Signal transducer and activator of transcription 1-alpha/beta (Homo sapiens) (UniProt P42224); assay: Inhibition of STAT1 phosphorylation at Y701 residue in human MDA-MB-231 cells at 0.3 to 3 uM after 3 hrs by Western blotting analysis; format: cell-based; conditions: dose 0.3-3 µM
# T2 sequence (whole entry): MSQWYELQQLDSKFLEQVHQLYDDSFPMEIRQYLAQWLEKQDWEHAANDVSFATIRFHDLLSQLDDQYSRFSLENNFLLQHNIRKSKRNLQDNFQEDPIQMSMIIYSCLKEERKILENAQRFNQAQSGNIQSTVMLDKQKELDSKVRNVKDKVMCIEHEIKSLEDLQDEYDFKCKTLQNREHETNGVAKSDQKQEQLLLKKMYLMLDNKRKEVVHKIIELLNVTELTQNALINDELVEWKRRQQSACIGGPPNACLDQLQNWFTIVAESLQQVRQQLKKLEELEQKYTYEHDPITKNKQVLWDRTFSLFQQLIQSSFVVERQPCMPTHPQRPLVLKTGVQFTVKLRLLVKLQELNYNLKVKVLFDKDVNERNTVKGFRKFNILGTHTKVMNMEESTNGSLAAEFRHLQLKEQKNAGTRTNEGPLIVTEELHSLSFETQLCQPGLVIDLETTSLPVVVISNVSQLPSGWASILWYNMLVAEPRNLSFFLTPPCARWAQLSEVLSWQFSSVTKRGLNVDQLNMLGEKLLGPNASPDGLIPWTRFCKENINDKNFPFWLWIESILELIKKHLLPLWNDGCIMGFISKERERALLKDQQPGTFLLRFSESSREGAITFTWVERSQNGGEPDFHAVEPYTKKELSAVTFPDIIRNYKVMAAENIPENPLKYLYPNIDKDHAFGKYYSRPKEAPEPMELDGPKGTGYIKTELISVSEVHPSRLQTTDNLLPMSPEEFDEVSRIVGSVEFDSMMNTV
smiles,measurement,setting,value
O=C(Cc1c(-c2ccccc2)nc2ccccn12)Nc1ccc2c(c1)S(=O)(=O)C=C2,inhibition,[1],Dose-Dependent Effect
same,IC50,[2],1200 nM
same,Activity,[3],9.5%
same,Activity,[4],1.37%
same,inhibition in vivo at 15 mg/kg,[5],40.2%
same,inhibition,[6],Active
same,Tmax,[7],1.67 h
same,IC50,[8],1600 nM
same,inhibition in vivo at 5 mg/kg,[9],20.1%
same,inhibition,[10],Active
same,Activity,[11],5.71%
same,Activity,[12],Non-Toxic
same,inhibition,[13],Active
same,Activity,[14],inactive
same,Activity,[15],inactive
same,inhibition,[16],Active
same,inhibition,[17],inactive
